From PubChem
FLuc stim CS: firefly luciferase counter-screen for stimulation assays | ATPlite luciferase biochemical, luminescence, 10 min; 0 = ATP-free wells, 1 = DMSO control | activation factor at 10 µM | 200,000 tested, under 10 active | AID 1027;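 active = luciferase activation factor, scaled between plate controls, of at least 2 with compound at 10 µM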
Target sequence (P08659 whole entry, looked up): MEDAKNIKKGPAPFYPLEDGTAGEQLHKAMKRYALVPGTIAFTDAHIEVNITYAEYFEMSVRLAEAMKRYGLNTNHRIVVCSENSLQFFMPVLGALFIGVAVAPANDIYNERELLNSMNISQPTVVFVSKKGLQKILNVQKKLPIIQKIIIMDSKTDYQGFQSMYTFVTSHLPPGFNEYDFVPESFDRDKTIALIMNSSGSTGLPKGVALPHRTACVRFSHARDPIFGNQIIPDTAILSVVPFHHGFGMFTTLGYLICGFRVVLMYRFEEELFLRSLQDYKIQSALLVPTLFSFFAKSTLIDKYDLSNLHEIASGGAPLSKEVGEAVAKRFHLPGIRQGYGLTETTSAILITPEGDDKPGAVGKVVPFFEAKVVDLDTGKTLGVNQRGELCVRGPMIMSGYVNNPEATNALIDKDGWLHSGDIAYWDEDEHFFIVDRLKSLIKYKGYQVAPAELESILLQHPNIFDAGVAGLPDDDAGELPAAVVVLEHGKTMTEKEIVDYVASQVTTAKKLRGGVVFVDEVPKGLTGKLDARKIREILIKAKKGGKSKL
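System: Luciferase/luciferin detection reagent, cell-free biochemical luciferase assay | Medium: PBS buffer for ATP | Dosing: Test compounds dosed from 2 mM stocks in 100% DMSO | Timing: 10 min at ambient temperature | Signal: Luminescence measurement of luciferase light output | Evaluation: Luciferase activation, seen as luminescence increase over controls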
NF-kB neuron act: compounds increasing NF-kB expression in human neuronal cells. NF-kB reporter expression; stronger effect = higher value. fold change at 12.5 µM. 190,000 tested, 1.6% active; in the data active = fold change above about 3.3
FLuc inhib CS: counter-screen for luciferase assay inhibitors: firefly luciferase inhibition; P08659; ATPLite firefly luciferase biochemical luminescence, 10 min; inhibition, % at 10 µM; 200,000 tested, 1.5% active;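 active = inhibition above about 50% when tested at 10 µM, limit read from the data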
APP 5'UTR act: APP 5'UTR luciferase reporter activation. SH-SY5Y APP 5'UTR luciferase reporter, luminescence; zero percent = DMSO vehicle wells. activation, % at 2 µM. 190,000 tested, 1% active;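 active = activation above a set limit, based on mean plus 3 SD of controls, cut at about 140% in these data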
STAT1 act: activators of IFN-gamma induced STAT1 signaling | 200,000 tested, 2.6% active | activation (% of control), % at 5.5 µM | NIH 3T3 STAT1-luciferase reporter, luminescence; 100% = IFN-gamma alone, no compound | AID 932;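 active = activation above the screen-wide mean activation plus 3 SD, cut at about 130% in these data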;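 also: raw ratio to IFN-gamma control signal so 100% means no change and 0% no light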
sdo1 growth: sdo1-depleted yeast growth rescue; z-score at 10 µM; AID 817; 140,000 tested, 0.21% active; S. cerevisiae sdo1-depleted JHY4D growth rescue, OD600 30 h; stronger effect = higher value; pdr5 snq2 efflux-pump mutant strain;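 active = z-score above 3 at both the 24 hr and the 30 hr optical density reads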;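 also: z-score against mean and SD of all compound wells on the same plate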
STAT1 activ conf: STAT1 activation, confirmation assay; shares compounds with STAT1 act; NIH 3T3 STAT1-luciferase reporter, IFN-gamma potentiation, luminescence; 100% = IFN-gamma EC80 alone, no compound; activation (% of control), % at 5.7 µM; 1,200 tested, 97% active; AID 1262;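 active = activation above a set limit carried over from the earlier primary STAT1 screen, cut at about 140% in these data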;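 also: simple ratio to median IFN-gamma plus DMSO wells so 0% means no light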
NFkB act STAT1ct: counter-screen for STAT1 activators: NF-kappaB activation | activation (% of control), % at 5.7 µM | HEK293T NF-kB luciferase reporter, TNF-alpha stimulated, luminescence; 100% = TNF-alpha with vehicle only | 1,200 tested, 43% active | shares compounds with STAT1 act | AID 1306;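 active = activation above the mean of solvent-only control wells plus 3 SD, set per campaign, cut at about 130% in these data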;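 also: TNF-alpha given at a submaximal dose yielding about 80% of full reporter signal; values are well signal over median control so 100% means no change and 0% no light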
STAT3 act 2: counter-screen for STAT1 activators: human STAT3 activation. shares compounds with STAT1 act. AID 1316. activation (% of control), % at 5.7 µM. U3A cells STAT3-luciferase reporter, IL-6, luminescence; cells lack STAT1; 100 = IL-6 alone, no compound effect. 1,200 tested, 46% active;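 active = activation above the solvent-only control well mean plus 3 SD, set per plate batch, cut at about 110% in these data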;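 also: 0% = no luminescence and 100% = median IL-6 plus DMSO wells; higher means more STAT3 reporter activation so hits are non-selective activators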
* marks the source's active call; other numbers are inactive results; x = no result given. Most compounds without a hit are left out; they make up all but 4.3% or so of the library.

SMILES	FLuc stim CS	NF-kB neuron act	FLuc inhib CS	APP 5'UTR act	STAT1 act	sdo1 growth	STAT1 activ conf	NFkB act STAT1ct	STAT3 act 2
CC1Cc2ccccc2N1C(=O)CSc1nnnn1C(C)C (configuration not stated)	1.1	1.1	-7	7	99	0.66	x	x	x
Cc1noc(C)c1Cc1ccc(O)cc1	1.1	1	-9	-1	105	1	x	x	x
O=C(Nc1ccc(C(F)(F)F)cc1)c1ccc2nc[nH]c2c1	1	1.8	4	7	112	-0.77	x	x	x
COc1ccc2cc(C(N)=O)c(=Nc3ccccc3)oc2c1	1	2	-4	137*	152*	x	142*	103	106
Oc1csc(Cc2nc(-c3ccc(Br)cc3)cs2)n1	0.8	1.9	22	50	167*	x	177*	134*	124*
Nc1c(C(=O)C2CC2)sc2nc3c(cc12)CCC3	0.8	5.4*	19	120	162*	x	189*	135*	108
c1ccc2c(c1)oc1c(Nc3ccc4c(c3)OCCO4)ncnc12	0.7	5*	28	164*	180*	-0.8	260*	141*	114*
CCOC(=O)c1sc(NC(=O)c2ccc(C)s2)cc1C	0.4	3	62*	172*	175*	-1.2	193*	138*	95
O=C(Nc1ccc(N2CCN(C(=O)c3ccccc3)CC2)cc1)c1ccc([N+](=O)[O-])o1	1	0.22	-1	-94	173*	x	92	105	93
COc1ccc(C(=O)N/N=C2\CCc3ccccc32)cc1OC	1	1.4	2	-4	112	x	x	x	x
Cc1c(-c2ccccc2)[nH]n2c(=O)c3c(nc12)CCCC3	0.9	2.1	11	51	155*	1.4	174*	130	117*
CCN(CC)C(=S)SCC(=O)Nc1ccc(F)cc1	1.1	1.2	-6	-2	92	-0.49	x	x	x
CCOC(=O)C1(Cc2ccccc2Cl)CCN(C(=O)CN2CCOC2=O)CC1	1	x	-4	69	160*	x	172*	142*	117*
CC(=O)N/C(=C\c1ccc(C)cc1)C(=O)O	1	1.3	-2	11	103	x	x	x	x
COc1ccccc1NC(=O)c1cc(C(=O)Nc2ccccc2OC)cc(N2C(=O)CCC2=O)c1	1	1.2	-1	3	102	0.43	x	x	x
CCCCNC(=O)c1cc(-c2ccc(OC)c(OC)c2)on1	1	1.4	-3	-6	103	-0.5	x	x	x
CC(=O)Nc1ccc(N=Nc2ccccc2)cc1	0.8	5.3*	15	111	152*	-0.27	188*	131	107
NC(=O)C1=C[C@H](C2CCCCC2)C[C@H](OCc2ccc(CO)cc2)O1	1	3.8*	-3	126	171*	x	163*	142*	164*
Cc1ccc(/C(N)=N/OC(=O)c2ccc3c(c2)OCO3)cc1	0.2	5*	78*	142*	156*	-1.9	186*	136*	105
COc1cc(/C=N/OCC(=O)Nc2cc(C)cc(C)c2)ccc1OCc1ccc(Cl)cc1	0.9	4.1*	14	102	152*	0.4	183*	132	113*
O=C(Nc1nc2c(s1)C(=O)CCC2)c1ccccc1	0.3	3	66*	148*	153*	0.9	185*	111	96
